Source: ChEMBL document CHEMBL4177749, “A Synthetic Dual Drug Sideromycin Induces Gram-Negative Bacteria To Commit Suicide with a Gram-Positive Antibiotic” (J Med Chem, 2018)
In brackets after ≈: the same amount, converted by molar mass.

How the values were obtained:
Acinetobacter baumannii [1] = assay: Antibacterial activity against Acinetobacter baumannii ATCC 17978 transfected with pNT255:ADC-1 after 18 hrs by broth microdilution method; format: functional; conditions: ATCC 17978, 18 h
Acinetobacter baumannii [2] = assay: Antibacterial activity against Acinetobacter baumannii ATCC 17978 transfected with pNT255 after 18 hrs by broth microdilution method; format: functional; conditions: ATCC 17978, 18 h
Acinetobacter baumannii [3] = assay: Antibacterial activity against Acinetobacter baumannii ATCC BAA 1793 clinical isolate after 18 hrs by broth microdilution method; format: functional; conditions: ATCC BAA 1793, 18 h
Acinetobacter baumannii [4] = assay: Antibacterial activity against Acinetobacter baumannii ATCC BAA 1797 clinical isolate after 18 hrs by broth microdilution method; format: functional; conditions: ATCC BAA 1797, 18 h
Acinetobacter baumannii [5] = assay: Antibacterial activity against Acinetobacter baumannii ATCC BAA 1800 clinical isolate after 18 hrs by broth microdilution method; format: functional; conditions: ATCC BAA 1800, 18 h
Escherichia coli = assay: Antibacterial activity against Escherichia coli DC0 after 18 hrs by broth microdilution method; format: functional; conditions: DC0, 18 h
Acinetobacter baumannii [6] = assay: Antibacterial activity against Acinetobacter baumannii ATCC 17961 clinical isolate after 18 hrs by broth microdilution method; format: functional; conditions: ATCC 17961, 18 h
Acinetobacter baumannii [7] = assay: Antibacterial activity against Acinetobacter baumannii ATCC 17978 after 18 hrs by broth microdilution method; format: functional; conditions: ATCC 17978, 18 h
Pseudomonas aeruginosa [8] = assay: Antibacterial activity against wild type Pseudomonas aeruginosa KW799 after 18 hrs by broth microdilution method; format: functional; conditions: KW799, 18 h
Pseudomonas aeruginosa [9] = assay: Antibacterial activity against Pseudomonas aeruginosa ATCC 27853 by broth microdilution method; format: functional
Pseudomonas aeruginosa [10] = assay: Antibacterial activity against Pseudomonas aeruginosa PAO1 ATCC […] by broth microdilution method; format: functional
Pseudomonas aeruginosa [11] = assay: Antibacterial activity against Pseudomonas aeruginosa by broth microdilution method; format: functional
Beta-lactamase = Beta-lactamase (Acinetobacter baumannii, UniProt Q9L4R5); assay: Drug metabolism assessed as Acinetobacter baumannii ADC-1-mediated (S)-N-((3-(3-Fluoro-4-(4-glycylpiperazin-1-yl)phenyl)-2-oxooxazolidin-5-yl)methyl)acetamide release at 20 uM after 40 mins by LC/MS method; format: ADME
Summary of the method: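 Purified ADC-1 β-lactamase (expressed as described earlier) […] with 20 μM conjugate in 50 mM sodium phosphate, pH 7.4, 1% DMSO final, room temperature, 40 min. Release of the oxazolidinone followed by LC/MS. Controls run under the same conditions: conjugate alone (20 μM) and enzyme alone (1 μM).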

SMILES: CC(=O)OCC1=C(C(=O)O)N2C(=O)[C@@H](NC(=O)C(N)c3ccccc3)[C@H]2SC1 (stereo partly specified)
- MIC (Acinetobacter baumannii [1]): > 50 µM
- MIC (Acinetobacter baumannii [2]): > 50 µM
- MIC (Acinetobacter baumannii [3]): > 50 µM
- MIC (Acinetobacter baumannii [4]): > 50 µM
- MIC (Acinetobacter baumannii [5]): > 50 µM
- MIC (Escherichia coli): 50 µM (≈ 20.3 µg/mL)
- MIC (Acinetobacter baumannii [6]): > 50 µM
- MIC (Acinetobacter baumannii [7]): > 50 µM
- MIC (Pseudomonas aeruginosa [8]): > 50 µM

SMILES: CC(O)C(NCC(=O)NC(=O)C(CCCNC(=O)CCCCCCCCC(=O)NC(C(=O)N[C@@H]1C(=O)N2[C@@H]1SC(C)(C)[C@@H]2C(=O)O)c1ccccc1)NC(=O)C(CCCN(O)C=O)NC(=O)C(CO)NC(=O)C1CCN=C2C(NC(=O)CCC(N)=O)=Cc3cc(O)c(O)cc3N21)C(=O)NC(CO)C(=O)NC1CCCN(O)C1=O (stereo partly specified)
- MIC (Pseudomonas aeruginosa [9]): 0.024 µM (≈ 0.0386 µg/mL)
- MIC (Pseudomonas aeruginosa [10]): > 100 µM

SMILES: CC(=O)OCC1=C(C(=O)O)N2C(=O)[C@@H](NC(=O)C(NC(=O)CN(CCCCNC(=O)c3cccc(O)c3O)C(=O)c3cccc(O)c3O)c3ccccc3)[C@H]2SC1 (stereo partly specified)
- MIC (Acinetobacter baumannii [1]): > 50 µM
- MIC (Acinetobacter baumannii [2]): 0.4 µM (≈ 0.322 µg/mL)
- MIC (Acinetobacter baumannii [3]): 12.5 µM (≈ 10.1 µg/mL)
- MIC (Acinetobacter baumannii [4]): > 50 µM
- MIC (Acinetobacter baumannii [5]): 25 µM (≈ 20.1 µg/mL)
- MIC (Escherichia coli): < 0.025 µM
- MIC (Acinetobacter baumannii [6]): 0.8 µM (≈ 0.645 µg/mL)
- MIC (Acinetobacter baumannii [7]): 0.4 µM (≈ 0.322 µg/mL)
- MIC (Pseudomonas aeruginosa [8]): 0.4 µM (≈ 0.322 µg/mL)

SMILES: CC(=O)Oc1cccc(C(=O)NCCCCN(CC(=O)N[C@@H](C(=O)N[C@@H]2C(=O)N3[C@@H]2SC(C)(C)[C@@H]3C(=O)O)c2ccc(O)cc2)C(=O)c2cccc(OC(C)=O)c2OC(C)=O)c1OC(C)=O
- MIC (Pseudomonas aeruginosa [11]): 0.02 to 0.16 µM (≈ 0.0187 to 0.149 µg/mL)

SMILES: CC(=O)NC[C@H]1CN(c2ccc(N3CCN(C(=O)CNC(=O)OCC4=C(C(=O)O)N5C(=O)[C@@H](NC(=O)C(N)c6ccccc6)[C@H]5SC4)CC3)c(F)c2)C(=O)O1 (stereo partly specified)
- MIC (Acinetobacter baumannii [1]): > 50 µM
- MIC (Acinetobacter baumannii [2]): > 50 µM
- MIC (Acinetobacter baumannii [3]): > 50 µM
- MIC (Acinetobacter baumannii [4]): > 50 µM
- MIC (Acinetobacter baumannii [5]): > 50 µM
- MIC (Escherichia coli): > 50 µM
- MIC (Acinetobacter baumannii [6]): > 50 µM
- MIC (Acinetobacter baumannii [7]): > 50 µM
- MIC (Pseudomonas aeruginosa [8]): > 50 µM

SMILES: CC(=O)NC[C@H]1CN(c2ccc(N3CCN(C(=O)CNC(=O)OCC4=C(C(=O)O)N5C(=O)[C@@H](NC(=O)C(NC(=O)CN(CCCCNC(=O)c6cccc(O)c6O)C(=O)c6cccc(O)c6O)c6ccccc6)[C@H]5SC4)CC3)c(F)c2)C(=O)O1 (stereo partly specified)
- MIC (Acinetobacter baumannii [1]): 6 µM (≈ 7.1 µg/mL)
- MIC (Acinetobacter baumannii [2]): 0.4 µM (≈ 0.473 µg/mL)
- MIC (Acinetobacter baumannii [3]): 0.8 to 16 µM (≈ 0.947 to 18.9 µg/mL)
- MIC (Acinetobacter baumannii [4]): 6.25 µM (≈ 7.39 µg/mL)
- Drug metabolism (Beta-lactamase): Metabolite_Detected
- MIC (Acinetobacter baumannii [5]): 0.8 µM (≈ 0.947 µg/mL)
- MIC (Escherichia coli): < 0.025 µM
- MIC (Acinetobacter baumannii [6]): 0.8 µM (≈ 0.947 µg/mL)
- MIC (Acinetobacter baumannii [7]): 0.4 µM (≈ 0.473 µg/mL)
- MIC (Pseudomonas aeruginosa [8]): 0.2 to 0.4 µM (≈ 0.237 to 0.473 µg/mL)

SMILES: CC(=O)NC[C@H]1CN(c2ccc(N3CCN(C(=O)CO)CC3)c(F)c2)C(=O)O1 [EPEREZOLID]
- MIC (Acinetobacter baumannii [1]): > 50 µM
- MIC (Acinetobacter baumannii [2]): > 50 µM
- MIC (Acinetobacter baumannii [7]): > 50 µM

SMILES: CC(=O)NC[C@H]1CN(c2ccc(N3CCN(C(=O)CN)CC3)c(F)c2)C(=O)O1
- MIC (Acinetobacter baumannii [1]): > 500 µM
- MIC (Acinetobacter baumannii [2]): > 500 µM
- MIC (Acinetobacter baumannii [3]): > 50 µM
- MIC (Acinetobacter baumannii [4]): > 50 µM
- MIC (Acinetobacter baumannii [5]): > 50 µM
- MIC (Escherichia coli): > 50 µM
- MIC (Acinetobacter baumannii [6]): > 50 µM
- MIC (Acinetobacter baumannii [7]): > 500 µM
- MIC (Pseudomonas aeruginosa [8]): > 50 µM

SMILES: CC(=O)NC[C@H]1CN(c2ccc(N3CCN(C(=O)CNC(=O)CN(CCCCNC(=O)c4cccc(O)c4O)C(=O)c4cccc(O)c4O)CC3)c(F)c2)C(=O)O1
- MIC (Acinetobacter baumannii [1]): > 50 µM
- MIC (Acinetobacter baumannii [2]): > 50 µM
- MIC (Acinetobacter baumannii [3]): > 50 µM
- MIC (Acinetobacter baumannii [4]): > 50 µM
- MIC (Acinetobacter baumannii [5]): > 50 µM
- MIC (Escherichia coli): > 50 µM
- MIC (Acinetobacter baumannii [6]): > 50 µM
- MIC (Acinetobacter baumannii [7]): > 50 µM
- MIC (Pseudomonas aeruginosa [8]): > 50 µM
